Common to all, as to assay type: functional
The species entered for experiment [1] is Rattus norvegicus. The experiment is described as follows: Stimulation of luteinizing hormone release in ovariectomized rat assessed as serum luteinizing hormone level at 1000 ng pretreated with estrogen and progesterone by radioimmunoassay relative to control. Put shortly: (§1)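 Ovariectomized rats pretreated with estrogen and progesterone, then given peptide at two doses (250 and 1000 ng). Saline alone and synthetic LH-RH at 2.5 and 10 ng served as comparators. Serum LH was measured by radioimmunoassay and reported in ng/mL ± SE.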

The species named for experiment [2] is Rattus norvegicus. The experiment is described as follows: Stimulation of luteinizing hormone release in ovariectomized rat at 1000 ng pretreated with estrogen and progesterone by radioimmunoassay relative to LH-RH. Put shortly:
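Ovariectomized rats primed with estrogen and progesterone received peptide at 250 and 1000 ng, with saline and synthetic LH-RH (2.5 and 10 ng) as references. Serum LH was measured by radioimmunoassay. Activity is expressed as % of synthetic LH-RH (taken as 100) with 95% confidence limits.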

Experiment [3] is filed under the species Rattus norvegicus. The experiment is described as follows: Stimulation of luteinizing hormone release in ovariectomized rat assessed as serum luteinizing hormone level at 250 ng pretreated with estrogen and progesterone by radioimmunoassay relative to control. Put shortly:
as §1

For `CC(C)C[C@H](NC(=O)[C@@H](C)NC(=O)[C@H](Cc1ccc(O)cc1)NC(=O)[C@H](CO)NC(=O)[C@H](Cc1c[nH]c2ccccc12)NC(=O)[C@H](Cc1cnc[nH]1)NC(=O)CCN)C(=O)N[C@@H](CCCNC(=N)N)C(=O)N1CCC[C@H]1C(=O)NCC(=O)O`, the Activity in experiment [1] is 65.69 ng/mL; in experiment [2], less than 0.01%; in experiment [3] it was 80.74 ng/mL.

On to `CC(C)C[C@@H]1NC(=O)[C@@H](C)NC(=O)[C@H](Cc2ccc(O)cc2)NC(=O)[C@H](CO)NC(=O)[C@H](Cc2c[nH]c3ccccc23)NC(=O)[C@H](Cc2cnc[nH]2)NC(=O)CCNC(=O)CNC(=O)[C@@H]2CCCN2C(=O)[C@H](CCCNC(=N)N)NC1=O`, for which the Activity worked out at 364.59 ng/mL in experiment [1], 1.2% in experiment [2] and 206.67 ng/mL in experiment [3].

For `CC(C)C[C@@H]1NC(=O)[C@@H](C)NC(=O)[C@H](Cc2ccc(O)cc2)NC(=O)[C@H](CO)NC(=O)[C@H](Cc2c[nH]c3ccccc23)NC(=O)[C@H](Cc2cnc[nH]2)NC(=O)CCCCCNC(=O)CNC(=O)[C@@H]2CCCN2C(=O)[C@H](CCCNC(=N)N)NC1=O`, the Activity in experiment [1] came out at 315.81 ng/mL; in experiment [2], 0.65%; in experiment [3] it was 151.02 ng/mL.
